Key:
Rattus norvegicus [1] = assay: Biodistribution in lung 24 hours after iv injection in walker tumor bearing rat; type: ADME, organism-based; details: in vivo
Summary of the method: (§1)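 Female Sprague–Dawley rats (200–250 g) were inoculated in the right hind limb with 5.0 × 10⁶ Walker 256 cells in saline and used 6–10 days later, when tumors averaged 10 g. The radioiodinated agent, in 2–3% Tween-20/saline after ethanol removal, was given as 5–10 μCi in 0.5 mL by tail vein to anesthetized rats. Tissues were dissected, weighed and counted with decay correction. Values are % ID/g, mean ± SEM, n = 3.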

Rattus norvegicus [2] = assay: Biodistribution in kidney 24 hours after iv injection in walker tumor bearing rat; type: ADME, organism-based; details: in vivo; summary of the method: as §1
Rattus norvegicus [3] = assay: Biodistribution in injected site 24 hours after iv injection in walker tumor bearing rat; type: ADME, organism-based; details: in vivo; summary of the method: as §1
Rattus norvegicus [4] = assay: Biodistribution in tumor 24 hours after iv injection in walker tumor bearing rat; type: ADME, organism-based; details: in vivo; summary of the method: as §1
Rattus norvegicus [5] = assay: Biodistribution in ovary 48 hours after iv injection in walker tumor bearing rat; type: ADME, organism-based, Female gonad; details: in vivo; summary of the method: as §1
Rattus norvegicus [6] = assay: Biodistribution in injected site 48 hours after iv injection in walker tumor bearing rat; type: ADME, organism-based; details: in vivo; summary of the method: as §1
Rattus norvegicus [7] = assay: Biodistribution in plasma 24 hours after iv injection in walker tumor bearing rat; type: ADME, organism-based; details: in vivo; summary of the method: as §1
Rattus norvegicus [8] = assay: Biodistribution in thyroid 24 hours after iv injection in walker tumor bearing rat; type: ADME, organism-based, Thyroid gland; details: in vivo; summary of the method: as §1
Rattus norvegicus [9] = assay: Biodistribution in tumor 48 hours after iv injection in walker tumor bearing rat; type: ADME, organism-based; details: in vivo; summary of the method: as §1
Rattus norvegicus [10] = assay: Biodistribution in liver 24 hours after iv injection in walker tumor bearing rat; type: ADME, organism-based; details: in vivo; summary of the method: as §1
Rattus norvegicus [11] = assay: Biodistribution in spleen 48 hours after iv injection in walker tumor bearing rat; type: ADME, organism-based; details: in vivo; summary of the method: as §1
Rattus norvegicus [12] = assay: Biodistribution in duodenum 24 hours after iv injection in walker tumor bearing rat; type: ADME, organism-based; details: in vivo; summary of the method: as §1
Rattus norvegicus [13] = assay: Biodistribution in lung 48 hours after iv injection in walker tumor bearing rat; type: ADME, organism-based; details: in vivo; summary of the method: as §1
Rattus norvegicus [14] = assay: Ratio of the biodistribution in tumor to liver 24 hours after iv injection in walker tumor bearing rat; type: ADME, organism-based; details: in vivo
Summary of the method: (§2)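 Walker 256 tumor-bearing female Sprague–Dawley rats were given 5–10 μCi of radioiodinated agent in Tween-20/saline iv by tail vein (n = 3 per time point). After dissection and decay-corrected counting, tumor % ID/g was divided by blood or liver % ID/g.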

Rattus norvegicus [15] = assay: Ratio of the biodistribution in tumor to liver 48 hours after iv injection in walker tumor bearing rat; type: ADME, organism-based; details: in vivo; summary of the method: as §2
Rattus norvegicus [16] = assay: Biodistribution in blood 24 hours after iv injection in walker tumor bearing rat; type: ADME, organism-based; details: in vivo; summary of the method: as §1
Rattus norvegicus [17] = assay: Biodistribution in muscle 48 hours after iv injection in walker tumor bearing rat; type: ADME, organism-based, Muscle tissue; details: in vivo; summary of the method: as §1
Rattus norvegicus [18] = assay: Biodistribution in kidney 48 hours after iv injection in walker tumor bearing rat; type: ADME, organism-based; details: in vivo; summary of the method: as §1
Rattus norvegicus [19] = assay: Biodistribution in liver 48 hours after iv injection in walker tumor bearing rat; type: ADME, organism-based; details: in vivo; summary of the method: as §1
Rattus norvegicus [20] = assay: Biodistribution in duodenum 48 hours after iv injection in walker tumor bearing rat; type: ADME, organism-based; details: in vivo; summary of the method: as §1
Rattus norvegicus [21] = assay: Ratio of the biodistribution in tumor to blood 24 hours after iv injection in walker tumor bearing rat; type: ADME, organism-based; details: tumour; summary of the method: as §2
Rattus norvegicus [22] = assay: Biodistribution in ovary 24 hours after iv injection in walker tumor bearing rat; type: ADME, organism-based, Female gonad; details: in vivo; summary of the method: as §1
Rattus norvegicus [23] = assay: Ratio of the biodistribution in tumor to blood 48 hours after iv injection in walker tumor bearing rat; type: ADME, organism-based; details: in vivo; summary of the method: as §2
Rattus norvegicus [24] = assay: Biodistribution in blood 48 hours after iv injection in walker tumor bearing rat; type: ADME, organism-based; details: in vivo; summary of the method: as §1
Rattus norvegicus [25] = assay: Biodistribution in muscle 24 hours after iv injection in walker tumor bearing rat; type: ADME, organism-based, Muscle tissue; details: in vivo; summary of the method: as §1
Rattus norvegicus [26] = assay: Biodistribution in thyroid 48 hours after iv injection in walker tumor bearing rat; type: ADME, organism-based, Thyroid gland; details: in vivo; summary of the method: as §1
Rattus norvegicus [27] = assay: Biodistribution in plasma 48 hours after iv injection in walker tumor bearing rat; type: ADME, organism-based; details: in vivo; summary of the method: as §1
Rattus norvegicus [28] = assay: Biodistribution in spleen 24 hours after iv injection in walker tumor bearing rat; type: ADME, organism-based; details: in vivo; summary of the method: as §1

| ID/g (Rattus norvegicus [1]) [%] | ID/g (Rattus norvegicus [2]) [%] | ID/g (Rattus norvegicus [3]) [%] | ID/g (Rattus norvegicus [4]) [%] | ID/g (Rattus norvegicus [5]) [%] | ID/g (Rattus norvegicus [6]) [%] | ID/g (Rattus norvegicus [7]) [%] | ID/g (Rattus norvegicus [8]) [%] | ID/g (Rattus norvegicus [9]) [%] | ID/g (Rattus norvegicus [10]) [%] | ID/g (Rattus norvegicus [11]) [%] | ID/g (Rattus norvegicus [12]) [%] | ID/g (Rattus norvegicus [13]) [%] | ID/g (Rattus norvegicus [14]) | ID/g (Rattus norvegicus [15]) | ID/g (Rattus norvegicus [16]) [%] | ID/g (Rattus norvegicus [17]) [%] | ID/g (Rattus norvegicus [18]) [%] | ID/g (Rattus norvegicus [19]) [%] | ID/g (Rattus norvegicus [20]) [%] | SMILES | other results |
| --- | --- | --- | --- | --- | --- | --- | --- | --- | --- | --- | --- | --- | --- | --- | --- | --- | --- | --- | --- | --- | --- |
| 0.35 | 0.37 | 0.26 | 0.78 | 0.14 | 0.24 | 0.06 | 10.33 | 0.45 | 0.53 | 0.1 | 1.04 | 0.14 | 1.5 | 2 | 0.07 | 0.02 | 0.16 | 0.23 | 0.23 | CO[C@@H](COCCCCCCCCCCCCc1cccc(I)c1)COP(=O)([O-])OCC[N+](C)(C)C | ID/g (Rattus norvegicus [21]): 11.1; ID/g (Rattus norvegicus [22]): 0.31%; ID/g (Rattus norvegicus [23]): 15; ID/g (Rattus norvegicus [24]): 0.03%; ID/g (Rattus norvegicus [25]): 0.05%; ID/g (Rattus norvegicus [26]): 13.69%; ID/g (Rattus norvegicus [27]): 0.03%; ID/g (Rattus norvegicus [28]): 0.43% |
| 0.29 | 0.33 | 0.23 | 0.55 | 0.14 | 0.25 | 0.06 | 23.81 | 0.43 | 0.52 | 0.1 | 0.73 | 0.14 | 1.1 | 1.7 | 0.05 | 0.02 | 0.2 | 0.25 | 0.34 | CO[C@H](COCCCCCCCCCCCCc1cccc(I)c1)COP(=O)([O-])OCC[N+](C)(C)C | ID/g (Rattus norvegicus [21]): 11; ID/g (Rattus norvegicus [22]): 0.28%; ID/g (Rattus norvegicus [23]): 14.3; ID/g (Rattus norvegicus [24]): 0.03%; ID/g (Rattus norvegicus [25]): 0.04%; ID/g (Rattus norvegicus [26]): 24.11%; ID/g (Rattus norvegicus [27]): 0.03%; ID/g (Rattus norvegicus [28]): 0.37% |
| 0.34 | 0.46 | 0.24 | 0.85 | 0.27 | 0.17 | 0.1 | 47.22 | 0.56 | 0.81 | 0.17 | 1.12 | 0.2 | 1.1 | 1.6 | 0.07 | 0.03 | 0.24 | 0.35 | 0.44 | COC(COCCCCCCCCCCCCc1cccc(I)c1)COP(=O)([O-])OCC[N+](C)(C)C (racemic) | ID/g (Rattus norvegicus [21]): 12.1; ID/g (Rattus norvegicus [22]): 0.37%; ID/g (Rattus norvegicus [23]): 11.2; ID/g (Rattus norvegicus [24]): 0.05%; ID/g (Rattus norvegicus [25]): 0.04%; ID/g (Rattus norvegicus [26]): 24.44%; ID/g (Rattus norvegicus [27]): 0.05%; ID/g (Rattus norvegicus [28]): 0.42% |

— ChEMBL document CHEMBL1128508, “Synthesis and biological evaluation of radioiodinated phospholipid ether stereoisomers” (J Med Chem, 1995)
